Hits are enriched below; roughly 3.1% of the tested compounds scored in any of these assays.
KCNK3 block – human KCNK3 channel inhibition, primary screen; O14649; CHO-KCNK3 thallium flux, FluxOR fluorescence; hits give low values; B-score at 10 µM; actives 0.84% (n = 340,000); AID 602410;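 active = B-score under library mean minus 4 SD, starting fluorescence ratio at most library mean plus 5 SD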;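 also: more negative B-score means stronger inhibition of thallium flux through KCNK3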
Target sequence (O14649 whole entry, looked up): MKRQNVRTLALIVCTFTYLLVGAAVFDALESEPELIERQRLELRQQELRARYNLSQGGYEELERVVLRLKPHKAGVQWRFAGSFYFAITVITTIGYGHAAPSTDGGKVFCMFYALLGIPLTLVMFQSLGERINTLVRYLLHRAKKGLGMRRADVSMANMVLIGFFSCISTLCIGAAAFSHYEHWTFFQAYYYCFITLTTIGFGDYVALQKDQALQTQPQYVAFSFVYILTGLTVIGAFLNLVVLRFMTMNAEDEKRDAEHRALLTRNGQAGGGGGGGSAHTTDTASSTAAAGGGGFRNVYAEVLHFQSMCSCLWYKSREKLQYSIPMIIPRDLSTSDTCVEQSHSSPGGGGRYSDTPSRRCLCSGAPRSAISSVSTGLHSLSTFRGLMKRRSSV
hERG rescue – compounds protecting human hERG from proarrhythmic drug block; activation (rescue from dofetilide block), less the hit threshold, % at 10 µM; actives 0.51% (n = 310,000); AID 1511; Q12809; CHO-hERG, FluxOR thallium flux, dofetilide IC70 present;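 active = activation above the mean of controls blocked by dofetilide plus 5 SD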;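 also: thallium influx through hERG after potassium depolarization seen as dye fluorescence rise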
KCNQ1 inh – inhibitors of human KCNQ1 potassium channel; AID 2642; P51787; actives 1.3% (n = 310,000); CHO-K1 KCNQ1, FluxOR thallium flux fluorescence; hits give high values; B-score at 10 µM;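 active = compounds whose thallium flux B-score, printed positive for inhibition, exceeds three library SD while starting fluorescence stays within three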;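 also: channel opened by potassium depolarization with thallium stimulus after 20 min compound exposure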
KCNK9 inh – blocks the human KCNK9 two-pore domain potassium channel | HEK293 KCNK9, FluxOR thallium flux fluorescence; hits give low values | B-score at 10 µM | actives 1.2% (n = 310,000) | AID 488922;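 active = ratio B-score over 3 SD below the library mean, with starting fluorescence within 5 SD of its mean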;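 also: negative B-score means less thallium flux so channel inhibition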
KCNQ1 act – potentiates or activates the human KCNQ1 potassium channel | CHO-K1 KCNQ1, thallium flux FluxOR fluorescence; hits give high values | P51787 | actives 0.35% (n = 310,000) | B-score at 10 µM;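 active = fluorescence ratio B-score, a plate-corrected score, at least three library SD, with initial intensity B-score within 5 SD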
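Schedule – 37 °C overnight plating, 90-min dark dye load, 20-min compound pretreatment · System – stable KCNQ1 CHO-K1 line · Probe or stimulus – thallium- and potassium-containing depolarizing buffer · Measured by – kinetic FluxOR fluorescence, 10 s baseline plus 110 s post-stimulus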
Active calls of the source: *.

Screening CCC(C)c1ccc(NC(=O)c2c([N+](=O)[O-])cnn2CC)cc1 (stereo not drawn) returned KCNK3 block inactive, hERG rescue -12.7, KCNQ1 inh inactive, KCNK9 inh inactive and KCNQ1 act inactive.
Screening S=c1nc[nH]c2c1sc1nc(-c3ccccc3)c3c(c12)CCCC3 returned KCNK3 block inactive, hERG rescue 51.9*, KCNQ1 inh inactive, KCNK9 inh inactive and KCNQ1 act 60*.
CCOc1ccc(S(=O)(=O)N2CCCCC2)cc1NC(=O)Cc1ccsc1 was read as KCNK3 block inactive.
For CC(C)Cn1c(=O)c(C(=O)Nc2ccncc2)c(O)c2ccccc21 the results were KCNK3 block inactive, hERG rescue -17.1, KCNQ1 inh 8*, KCNK9 inh inactive and KCNQ1 act inactive.
For CCOc1ccc(S(=O)(=O)N2CCCC(C(=O)NCCN3CCOCC3)C2)cc1Cl (stereo not drawn) the results were KCNK3 block inactive, hERG rescue -7.3, KCNQ1 inh inactive, KCNK9 inh inactive and KCNQ1 act 9*.
For CCCC(c1nnnn1C(C)(C)CC)N(Cc1ccco1)Cc1cc2ccc(OC)cc2[nH]c1=O (stereo not drawn) the results were KCNK3 block inactive, hERG rescue -10.2, KCNQ1 inh inactive, KCNK9 inh -6.77* and KCNQ1 act inactive.
CC(C)c1ccc(NC(=O)C(c2ccc3c(c2)OCO3)N2CCC3(CC2)OCCO3)cc1 (stereo not drawn) was read as KCNK3 block inactive, hERG rescue -10.1, KCNQ1 inh inactive, KCNK9 inh inactive and KCNQ1 act inactive.
COc1ccc(CN2CCN(c3ccc(F)cc3)CC2)c(OC)c1OC was read as KCNK3 block inactive, hERG rescue -5.9, KCNQ1 inh inactive, KCNK9 inh inactive and KCNQ1 act inactive.
Screening CCN(CC)C(=O)CN1C(=O)C2CC=C(Cl)CC2C1=O (stereo not drawn) returned KCNK3 block inactive, hERG rescue 5.8*, KCNQ1 inh inactive, KCNK9 inh inactive and KCNQ1 act inactive.
For Clc1ccc(SCc2cc(Cl)nc(-c3ccccc3)n2)cc1 the results were KCNK3 block inactive, hERG rescue -7.3, KCNQ1 inh inactive, KCNK9 inh -6.68* and KCNQ1 act inactive.
`Cc1cccc(C(=O)NCC(=O)OCC(=O)c2ccc(Cl)s2)c1` gave KCNK3 block inactive, hERG rescue -11.8, KCNQ1 inh inactive, KCNK9 inh inactive and KCNQ1 act inactive.
For C/C(=N\NC(=O)CC1N=C(Cc2ccccc2)NNC1=O)c1ccncc1 (stereo not drawn) the results were KCNK3 block inactive, hERG rescue -5.9, KCNQ1 inh inactive, KCNK9 inh inactive and KCNQ1 act inactive.
`O=C(OCC(=O)N1CCOCC1)c1cc(-c2ccccc2)nc2ccccc12` gave KCNK3 block inactive.
Screening COc1ccc(N2CCN(C(=O)c3cc(=O)c4cc(C)c(C)cc4o3)CC2)cc1 returned KCNK3 block inactive, hERG rescue -8.0, KCNQ1 inh inactive, KCNK9 inh inactive and KCNQ1 act inactive.
Clc1ccc(-c2nnc(CSc3nnc(-c4cccs4)n3Cc3ccccc3)o2)cc1 was read as KCNK3 block -8.84*, hERG rescue -21.3, KCNQ1 inh 8*, KCNK9 inh inactive and KCNQ1 act inactive.
`COc1ccc(-c2csc(=Nc3c(C)n(C)n(-c4ccccc4)c3=O)n2C(C)(C)C)cc1` gave KCNK3 block inactive, hERG rescue 5.1*, KCNQ1 inh inactive, KCNK9 inh inactive and KCNQ1 act inactive.
Screening O=c1[nH]c(=S)[nH]c2c1CN(Cc1ccc(F)cc1)CC2 returned KCNK3 block inactive, hERG rescue -7.6, KCNQ1 inh inactive, KCNK9 inh inactive and KCNQ1 act inactive.
`O=C(NNC(=O)c1ccc(O)cc1O)c1ccc(Cl)cc1` gave KCNK3 block inactive, hERG rescue -12.4, KCNQ1 inh 6*, KCNK9 inh inactive and KCNQ1 act inactive.
C=CCOc1ccc(C2OC34CCCCC3C(C#N)(C#N)C2(C#N)C(=N)O4)cc1 (stereo not drawn) was read as KCNK3 block inactive, hERG rescue 5.6*, KCNQ1 inh inactive, KCNK9 inh inactive and KCNQ1 act inactive.
`Cc1cc(C)cc(NC(=O)Cn2c(-c3ccccc3Cl)nc3ccccc32)c1` gave KCNK3 block inactive, hERG rescue -9.0, KCNQ1 inh inactive, KCNK9 inh inactive and KCNQ1 act inactive.
Screening O=[N+]([O-])c1ccc(N/N=C/c2sc(N3CCOCC3)nc2-c2ccccc2)c(S(=O)(=O)Nc2ccc(Cl)cc2)c1 returned KCNK3 block inactive, hERG rescue -17.8, KCNQ1 inh 11*, KCNK9 inh inactive and KCNQ1 act inactive.
CC(C)(Oc1ccc(Cl)cc1)C(=O)N/N=C/c1cn[nH]c1-c1ccccc1 was read as KCNK3 block inactive, hERG rescue -6.5, KCNQ1 inh inactive, KCNK9 inh -7.18* and KCNQ1 act inactive.
Screening CCO[C@@H]1OC(C(=O)NC2CC2)=C[C@H](c2coc3ccccc3c2=O)[C@H]1CCCO returned KCNK3 block inactive, hERG rescue -3.2, KCNQ1 inh inactive, KCNK9 inh inactive and KCNQ1 act inactive.
C=CCN1C(=O)c2ccc(C(=O)OCC(=O)N3CCN(c4ccccc4)CC3)cc2C1=O was read as KCNK3 block inactive, hERG rescue -17.5, KCNQ1 inh inactive, KCNK9 inh inactive and KCNQ1 act inactive.
Screening OCC[C@@H]1NCc2cc(CO)cc(-c3ccccc3)c21 returned KCNK3 block -9.9*.
C/C(=C\C(=O)c1ccccc1)NNC(=O)c1ccc(Cl)cc1 was read as KCNK3 block inactive, hERG rescue 6.5*, KCNQ1 inh inactive, KCNK9 inh inactive and KCNQ1 act inactive.
`O=C(N/N=C/c1cccnc1)c1cc(-c2ccccc2)nc2ccccc12` gave KCNK3 block inactive, hERG rescue -9.7, KCNQ1 inh inactive, KCNK9 inh inactive and KCNQ1 act inactive.
`O=C(N/N=C/c1ccc2cccc(OCc3ccccc3)c2n1)c1ccc(Br)cc1` gave KCNK3 block inactive, hERG rescue 11.4*, KCNQ1 inh inactive, KCNK9 inh inactive and KCNQ1 act inactive.
Screening O=C(/C=C/c1cccc(Br)c1)c1ccc2c(c1)OCO2 returned KCNK3 block inactive, hERG rescue -8.7, KCNQ1 inh inactive, KCNK9 inh -7.75* and KCNQ1 act inactive.
CCN(CC)S(=O)(=O)c1cc(C(=O)Nc2cc(C)[nH]n2)ccc1Cl was read as KCNK3 block inactive, hERG rescue -6.5, KCNQ1 inh inactive, KCNK9 inh inactive and KCNQ1 act inactive.
For Cc1ccccc1NC(=S)N/N=C/C(C)c1ccccc1 (stereo not drawn) the results were KCNK3 block inactive, hERG rescue -18.9, KCNQ1 inh inactive, KCNK9 inh inactive and KCNQ1 act inactive.
For Cc1ccc(C)c(NC(=S)Nc2cccnc2)c1 the results were KCNK3 block inactive, hERG rescue -9.4, KCNQ1 inh inactive, KCNK9 inh inactive and KCNQ1 act inactive.

Screens (PubChem BioAssay)
